Experimental findings from ChEMBL document CHEMBL4706674 (Bioorg Med Chem Lett, 2021) are described below.

For data set [1], the system named is Human immunodeficiency virus 1. The data set can be described thus: Antiviral activity against wild type HIV-1 NL4-3 harbouring Gag AV370/T371A mutant infected in MT-2 cells assessed as inhibition of viral replication in presence of 10% of fetal bovine serum by luciferase reporter gene based multicycle replication assay. Type of data set: functional, organism-based. As to conditions: Human immunodeficiency virus 1, NL4-3, MT2. On the technique in general: In a reporter assay the amount or activity of a reporter protein is the signal.

Data set [2] is described as follows: Metabolic stability in human liver microsomes assessed as half life. As to conditions: time 2 min. The format is ADME, Microsome. (Liver microsomes are a subcellular fraction often used to study metabolism.)
Data set [3] relates to Human immunodeficiency virus 1. The data set can be described thus: Antiviral activity against wild type HIV-1 NL4-3 harbouring Gag AV370 mutant infected in MT-2 cells assessed as inhibition of viral replication in presence of 10% of fetal bovine serum by luciferase reporter gene based multicycle replication assay. Type of data set: functional, organism-based. To be noted: Human immunodeficiency virus 1, NL4-3, MT2. The procedure, abridged: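 Multiple-cycle replication assay in MT-2 cells using NL4-3-derived virus carrying a Renilla luciferase reporter (NLRepRlucP373S) as the growth marker. V370A and ΔV370 viruses are identical to WT except for that single substitution or deletion at position 370.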

Data set [4] is described as follows: Tmax in rat at 5 mg/kg, po measured after 24 hrs. The format is ADME, organism-based. To be noted: in vivo. Put shortly: (§1)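 Rats dosed 5 mg/kg PO and 1 mg/kg IV; each value is the mean of 3 rats unless otherwise noted (some n = 2). Vehicle PEG 300/ethanol/Tween 80 (89:10:1 v/v), or PEG 300/ethanol/0.1 N NaOH/Tween 80 (84.5:10:5:0.5 v/v). F, tmax, Cmax and CL come from a full 24 h PK screen. AUCtotal is derived from the full 24 h run plus a 6 h PK screen.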

Data set [5] in a line: Metabolic stability in rat liver microsomes assessed as half life. As to conditions: time 2 min. Type of data set: ADME, Microsome.
Data set [6] can be described thus: AUC in rat at 5 mg/kg, po. As to conditions: in vivo.
Data set [7] concerns Human immunodeficiency virus 1. As to the kind of experiment: Antiviral activity against wild type HIV-1 NL4-3 harbouring Gag V370A mutant infected in MT-2 cells assessed as inhibition of viral replication in presence of 10% of fetal bovine serum by luciferase reporter gene based multicycle replication assay. The format is functional, organism-based. To be noted: Human immunodeficiency virus 1, NL4-3, MT2.

Data set [8] in a line: Cmax in rat at 5 mg/kg, po measured after 24 hrs. As to conditions: in vivo. On the set-up: route oral, dose 5 mg/kg, time 24 hrs. The format is ADME, organism-based. Put shortly: as §1
Data set [9] relates to Human immunodeficiency virus 1. As to the kind of experiment: Antiviral activity against wild type HIV-1 NL4-3 infected in MT-2 cells assessed as inhibition of viral replication in presence of 40% human serum and 27 mg/ml human serum albumin by luciferase reporter gene based multicycle replication assay. The format is functional, organism-based. As to conditions: Human immunodeficiency virus 1, NL4-3, MT2.

The test system of data set [10] is Human immunodeficiency virus 1. The data set can be described thus: Antiviral activity against wild type HIV-1 NL4-3 harbouring Gag […]/V370A mutant infected in MT-2 cells assessed as inhibition of viral replication in presence of 10% of fetal bovine serum by luciferase reporter gene based multicycle replication assay. The format is functional, organism-based. As to conditions: Human immunodeficiency virus 1, NL4-3, MT2.

The nature of data set [11]: AUCtotal in rat at 5 mg/kg, po measured after 24 hrs. The format is ADME, organism-based. On the set-up: route oral, dose 5 mg/kg, time 24 hrs. To be noted: in vivo. Put shortly:
as §1

Molecules are shown by their SMILES. Where only a bound is given, the exact number is not on record here.

In the case of `C=C(C)[C@@H]1CC[C@]2(NCCN3CCS(=O)(=O)CC3)CC[C@]3(C)[C@H](CC[C@@H]4[C@@]5(C)CC=C(c6ccc(C(=O)O)cc6)C(C)(C)[C@@H]5CC[C@]43C)[C@@H]12` [BMS-955176], the EC50 in data set [1] was determined as 23 nM; in data set [3], 13 nM; in data set [7], 2.7 nM; in [9] it was 11.5 nM; in [10], 148 nM. Also, the half-life in data set [2] and in [5] was greater than 2 h in each case. For the same compound, the time of peak concentration (Tmax) in data set [4] came out at 6 h. Also, the area under the curve (AUC) in data set [6] amounted to 4.1 µM·h; in data set [11] it was 14.2 µM·h. In data set [8], this compound showed a peak concentration (Cmax) of 1200 nM.

The term EC50 denotes the concentration giving half of the maximal effect. As a reminder, the half-life is how long it takes for the measured level to halve. For orientation: Tmax means the time at which the peak concentration occurs. Usually AUC stands for concentration integrated over time. A word on the Cmax: it is the peak of the concentration-time curve.
